Assay outcomes deposited in PubChem BioAssay by several laboratories.
p97 ATPase inh – inhibitors of human p97 ATPase; P55072; recombinant p97 ATPase, Kinase-Glo ATP luminescence, 3 h; inhibition, % at 8 µM; actives 0.42% (n = 220,000); in the data active = inhibition above about 15%;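 note: 0% = DMSO vehicle and 100% = wells lacking enzyme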
Target sequence (P55072 whole entry, looked up): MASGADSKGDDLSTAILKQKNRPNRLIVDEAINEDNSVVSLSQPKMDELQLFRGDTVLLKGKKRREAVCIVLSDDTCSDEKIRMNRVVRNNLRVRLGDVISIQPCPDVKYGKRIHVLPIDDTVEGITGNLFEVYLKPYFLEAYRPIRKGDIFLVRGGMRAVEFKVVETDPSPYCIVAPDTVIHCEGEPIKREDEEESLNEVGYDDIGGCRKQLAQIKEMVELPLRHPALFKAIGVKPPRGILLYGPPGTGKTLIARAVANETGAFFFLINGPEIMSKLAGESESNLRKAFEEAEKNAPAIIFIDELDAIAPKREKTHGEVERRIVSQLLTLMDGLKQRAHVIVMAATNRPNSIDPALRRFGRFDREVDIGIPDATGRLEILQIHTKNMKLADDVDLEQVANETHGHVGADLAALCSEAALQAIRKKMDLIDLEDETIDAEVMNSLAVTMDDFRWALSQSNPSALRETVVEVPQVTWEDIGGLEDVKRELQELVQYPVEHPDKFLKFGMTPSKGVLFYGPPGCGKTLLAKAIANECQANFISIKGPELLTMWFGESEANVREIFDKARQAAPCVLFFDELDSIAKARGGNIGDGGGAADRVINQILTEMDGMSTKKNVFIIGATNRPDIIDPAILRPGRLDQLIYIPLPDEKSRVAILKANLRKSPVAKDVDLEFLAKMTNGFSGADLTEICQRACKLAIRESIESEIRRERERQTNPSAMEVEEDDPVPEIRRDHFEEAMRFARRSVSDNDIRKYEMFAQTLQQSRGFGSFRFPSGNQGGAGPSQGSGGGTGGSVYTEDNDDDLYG
Runt-SMMHC FRET – blocks binding of human RUNX1 Runt domain to CBFb-SMMHC; inhibition, % at 20 µM; Cerulean-Runt/Venus-CBFb-SMMHC FRET ratio 530/480, 1 h; actives 0.74% (n = 220,000); AID 1434;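 active = mean inhibition across duplicate retests at 20 µM reaching about 50%, limit read from the data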;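 note: 0% = DMSO wells and 100% = wells with excess untagged CBFb-SMMHC; inhibitors lower the FRET ratio by blocking Runt binding to CBFb-SMMHC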
Hck Nef HTS – inhibitors of human Hck kinase activated by Nef. actives 0.68% (n = 220,000). P08631. Recombinant Hck-YEEI plus Nef, Z-Lyte FRET kinase assay. inhibition, % at 20 µM;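 active = Hck-Nef kinase inhibition above about 50%, limit read from the data; inactive = inhibition below that limit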;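 note: 0% = DMSO with Hck plus Nef and 100% = Hck alone without Nef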
RanGTP-Imp inh – disruptors of Ran-importin-beta complex formation – biochemical, FRET, CFP-Ran, YFP-importin-beta, homogeneous, primary screen; actives 1.1% (n = 300,000); AID 2216; inhibition, % (concentration not given with the values); cell-free CFP-Ran/YFP-importin-beta FRET ratio;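 active = more than half of the replicate wells show a fall in the fluorescence ratio signal beyond about 16%, limit read from the data, passing the limit was not always enough; inconclusive = exactly half of the replicate wells pass the set limit; inactive = fewer than half of replicates pass the limit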;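 note: 0% = DMSO wells and 100% = Ran loaded with GDP instead of GTP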
TbHK1 inh – blocks Trypanosoma brucei hexokinase 1 activity; recombinant TbHK1, G6PDH-coupled NADH A340; inhibition, % at 10 µM; actives 0.11% (n = 220,000); AID 1430;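 active = inhibition of 50% or more in the single-dose primary screen; inactive = inhibition below 50%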
Runt-CBFb FRET – Runt domain-CBFb interaction inhibition; Q01196+Q13951; Cerulean-Runt/Venus-CBFb FRET ratio 530/480, 1 h; inhibition, % at 20 µM; actives 0.46% (n = 220,000);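 active = inhibition over about 50% at 20 µM in the single-dose screen, limit read from the data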;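 note: 0% = DMSO wells and 100% = excess unlabeled CBFb competitor control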
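Measured by: fluorescence energy transfer, 422 nm excitation, 530/480 nm emission; test system: Cerulean-tagged RUNX1 Runt domain (FRET donor) fusion protein; buffer or medium: Tris pH 7.5 buffer with BSA; compound: one dose, 20 µM compound, 1% DMSO; times: two 1 h room-temperature incubations shielded from light; benchmarks: unlabeled CBFb 5 µM, positive control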
Hck-Nef confirm – confirmation of Hck-Nef kinase inhibitors; actives 28% (n = 1,300); Recombinant Hck-YEEI:Nef, Z-Lyte FRET kinase assay; shares compounds with Hck Nef HTS; calls only at 10 µM;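 active = average inhibition of at least 50%, with Z-scores no higher than 3 in both the phospho-tyrosine peptide and fluorescence counterscreens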
Numbers without * were called inactive; i = inactive; ? = inconclusive; · = no result shown; + = active, no number. Sampled rows, rich in hits. Any-hit rate of the full collection: about 2.1%.

SMILES | p97 ATPase inh | Runt-SMMHC FRET | Hck Nef HTS | RanGTP-Imp inh | TbHK1 inh | Runt-CBFb FRET | Hck-Nef confirm
Cc1cc([N+](=O)[O-])nn1CC(=O)N1N=C(C(F)F)CC1(O)C(F)F (stereo unspecified) | -2 | -2 | 3 | -2 | -8 | -2 | ·
Cc1ccc(-c2csc(Nc3ccc(C(=O)O)cc3)[n+]2Cc2ccccc2)cc1 | 1 | -16 | 85* | 6 | 13 | -6 | +
CC1=NNC(=O)/C1=C\c1cn(-c2ccccc2)nc1-c1ccc(F)cc1 | 2 | -18 | 86* | -3 | -12 | -5 | +
O=c1c(-c2c(O)cc(O)c3c(=O)cc(-c4ccc(O)cc4)oc23)c(-c2ccc(O)cc2)oc2cc(O)cc(O)c12 | · | -4 | 66* | · | -11 | -2 | i
O=C(NC(=S)Nc1ccc(Cc2ccncc2)cc1)c1ccc(F)cc1 | 1 | -2 | 68* | 2 | 5 | -2 | i
CC(=O)OCC1=C(C(=O)O)N2C(=O)C(NC(=O)c3ccc(COc4c(C)cccc4Cl)o3)C2SC1 (stereo unspecified) | 3 | 0 | 77* | 0 | 13 | -3 | i
CCOC(=O)/C(C#N)=C1/C=CN(c2ccccc2)C=N1 | 2 | 2 | -1 | 2 | -60 | -1 | ·
O=c1[nH]c(=S)[nH]c(O)c1N=Nc1ccc(-c2ccccc2)cc1[N+](=O)[O-] | 6 | -23 | 68* | -18 | 5 | -20 | i
Cc1ccc2[nH]c(=O)c(CN(CCc3ccccc3)Cc3nnnn3CC3CCCO3)cc2c1 (stereo unspecified) | 1 | -16 | -1 | -4 | -14 | 4 | ·
CCOC(=O)c1c(N)sc2c1CCN(CCc1ccccc1)C2 | · | · | · | 72* | · | · | ·
N=c1c(C(=O)NCC2CCCO2)cc2c(=O)n3ccccc3nc2n1Cc1ccco1 (stereo unspecified) | · | · | · | 73* | · | · | ·
CCOC(=O)c1ccc(N2CCOCC2)c(NC(=O)c2nccnc2C(=O)O)c1 | · | · | · | 7 | · | · | ·
N#CC(C(=O)NCCc1ccccc1)c1nc2ccccc2nc1N1CCOCC1 (stereo unspecified) | 4 | -38 | -4 | ? | -13 | -19 | ·
CCOc1ccc2nc(NCCNC(=O)Nc3cccc(C)c3)c(C#N)cc2c1 | 6 | 38 | 4 | -2 | 8 | 88* | ·
COC(=O)C1(C)NC(c2ccc(Cl)cc2)C2C(=O)N(c3ccccc3)C(=O)C21 (stereo unspecified) | · | · | · | 3 | · | · | ·
O=C(NCc1cccs1)c1ccc([N+](=O)[O-])cc1 | 1 | -6 | 7 | 1 | 3 | 2 | ·
O=c1c2c3c(sc2[nH]c(=S)n1Cc1ccco1)CCC3 | 11 | -2 | 81* | 2 | -5 | 17 | i
O=C1CCCC2=C1C(c1cccc(O)c1)c1c(ccc3ncccc13)N2 (stereo unspecified) | -1 | 2 | 65* | 2 | -11 | 4 | i
Cc1ccc(N=Cc2cc(Cc3ccccc3Cl)cc([N+](=O)[O-])c2O)c(O)c1 | 4 | -44 | 56* | -7 | 12 | -18 | i
NS(=O)(=O)c1ccc(N/N=C/c2ccc(O)cc2O)c([N+](=O)[O-])c1 | 4 | 0 | 93* | ? | -14 | -1 | +
O=C(CCN1C(=O)c2ccccc2S1(=O)=O)NCc1ccco1 | -2 | -3 | -28 | ? | 3 | 0 | ·
O=C(NC1CCCCC1)C(c1ccccn1)N(C(=O)c1csnn1)c1ccccc1F (stereo unspecified) | · | · | · | 0 | · | · | ·
CC1(C)CC(=O)c2c(O)cc(OCC(=O)N3CCN(c4ccccc4)CC3)cc2O1 | · | · | · | -2 | · | · | ·
COc1ccc(NS(=O)(=O)c2cccc(C(=O)N/N=C(\C)c3ccc(-n4ccnc4)cc3)c2)cc1 | 3 | -8 | 59* | -2 | -37 | 2 | i
Cc1ccc(-n2sc3ccccc3c2=O)cc1S(=O)(=O)N1CCCCC1 | 5 | 22 | 115* | 3 | 93* | -35 | +
SMILES | p97 ATPase inh | Runt-SMMHC FRET | Hck Nef HTS | RanGTP-Imp inh | TbHK1 inh | Runt-CBFb FRET | Hck-Nef confirm
O=C(Cn1nnc(-c2cccs2)n1)NCCc1ccccc1 | -1 | -4 | -6 | 10 | 5 | 0 | ·
CCN(CCO)C(=O)CC1C(=O)NCCN1Cc1c(F)cccc1Cl (stereo unspecified) | 3 | 0 | 2 | -1 | -9 | 0 | ·
CCn1c(=O)c2sccc2n2c(CCCC(=O)NCCc3ccc(S(N)(=O)=O)cc3)nnc12 | · | · | · | 7 | · | · | ·
CC1(C)CC(=O)C=C(NCc2ccccc2)C1 | -1 | -2 | -1 | 0 | 3 | -2 | ·
CCN(CC)c1ccc(/C=C2/C(=O)c3ccc(C(=O)O)cc3C2=O)cc1 | 6 | -92 | 55* | · | 34 | -31 | i
Nc1cccc2nsnc12 | 6 | -6 | 8 | 3 | -4 | 40 | ·
CC(C)=C(NC(=O)c1ccccc1)C(=O)NCCc1nc2ccccc2[nH]1 | · | · | · | 6 | · | · | ·
Cc1ccc(Cn2c(CCCO)nc3ccccc32)cc1 | · | · | · | -2 | · | · | ·
CCN(CC)c1nc2ccccc2nc1C(C#N)C(=O)NCCCOC (stereo unspecified) | -7 | 61* | 5 | · | -2 | 67* | ·
O=C(CSc1ncnc2c1oc1ccccc12)Nc1nccs1 | 8 | -6 | 79* | -4 | -20 | 3 | i
CCCNC(=O)COC(=O)c1cc2c(=O)n3ccccc3nc2s1 | 9 | 121* | 51* | 6 | -13 | 83* | i
C[C@H](NC(=O)Nc1ccccc1F)C(=O)O | -2 | -2 | 0 | -2 | 0 | 0 | ·
CC(=O)OCC1=C(C(=O)O)N2C(=O)C(NC(=O)CCn3nc(C(F)(F)F)c(Br)c3C3CC3)C2SC1 (stereo unspecified) | 4 | 1 | 60* | 4 | 10 | 2 | i
CCOc1ccc(NC(=O)CN2C(=O)S/C(=C/c3cccn3C)C2=O)cc1 | 2 | -47 | 18 | 16* | -8 | -12 | ·
O=[N+]([O-])c1ccccc1S(=O)(=O)NC1CCCC1 | -3 | -1 | 21 | 2 | -1 | 0 | ·
O=C(O)c1ccccc1/C=N/NC(=O)c1cc(-c2ccco2)nc2ccccc12 | 4 | 19 | 71* | -7 | -4 | 14 | +
COC(=O)C1=CN(C)C=C(C(=O)OC)C1c1ccsc1 | -4 | 61* | 53* | 33* | -2 | 108* | i
